Source: PubChem (several laboratories)
Sampled rows, rich in hits. Any-hit rate of the full collection: about 4.1%.
Autophagy mod = autophagy modulation, high-content screen; MEF GFP-LC3 puncta imaging; test concentration mostly 10 µM; calls only at 10 µM (by protocol); actives 0.98% (n = 190,000); AID 463193;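 active = percentage of spot-positive cells more than 3 SD above its plate mean, without a fluorescence outlier flag or 80% toxicity; inconclusive = no clear call, values can overlap the other calls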;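 note: spot-positive cell cutoff set from DMSO-treated cells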
DTT redox prof = compounds producing H2O2 with reducing agent – biochemical, NIH compound library profiling, artefact control for MLSCN library redox annotation, primary screen. DTT-dependent redox cycling H2O2, phenol red/HRP absorbance; 100% = 100 µM peroxide control, 0% = buffer. activation, % at 10 µM. actives 0.03% (n = 200,000). AID 878;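 active = activation of at least 50% relative to the plate's high and low controls in the primary single-dose screen; inactive = activation below 50%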;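 note: compound incubated with DTT at 0.8 mM final as the reducing agent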
Dynein cargo inh = dynein cargo transport inhibition. 3617.4 mouse cells, GR-EGFP nuclear translocation imaging; test concentration mostly 20 µM; stimulated with dexamethasone, 1 µM; stronger effect = lower value. z-score, hits read low. actives 0.47% (n = 220,000). AID 1381;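 active = plate z-score of nuclear minus cytoplasmic receptor signal below a set negative limit, without overly bright fluorescence or cell loss, cut at about -3.5 in these data, passing the limit was not always enough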;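 note: z-score of nuclear minus cytoplasmic ring GR-EGFP intensity difference per well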
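medium = tetracycline-free induction medium containing charcoal-stripped FBS | probe or stimulus = dexamethasone, 1.0 µM final | timing = 48 h induction, then 1 h compound, then 30 min agonist, 37 °C | detection = automated 10x imaging of fixed Hoechst-stained cells | read-out basis = nuclear versus cytoplasmic GR-EGFP signal, averaged per well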
ROMK primary = modulates human ROMK potassium channel activity; P48048; Tet-inducible ROMK, thallium flux fluorescence; actives lie on both sides; B-score at 10 µM; actives 2% (n = 130,000); AID 1918;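 active = signal ratio slope over the read window, or its plate-corrected B-score, at least 3 SD from the plate mean, either direction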;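 note: B-score of the F/F0 ratio slope over 7 to 12 s after thallium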
Target sequence (P48048 whole entry, looked up): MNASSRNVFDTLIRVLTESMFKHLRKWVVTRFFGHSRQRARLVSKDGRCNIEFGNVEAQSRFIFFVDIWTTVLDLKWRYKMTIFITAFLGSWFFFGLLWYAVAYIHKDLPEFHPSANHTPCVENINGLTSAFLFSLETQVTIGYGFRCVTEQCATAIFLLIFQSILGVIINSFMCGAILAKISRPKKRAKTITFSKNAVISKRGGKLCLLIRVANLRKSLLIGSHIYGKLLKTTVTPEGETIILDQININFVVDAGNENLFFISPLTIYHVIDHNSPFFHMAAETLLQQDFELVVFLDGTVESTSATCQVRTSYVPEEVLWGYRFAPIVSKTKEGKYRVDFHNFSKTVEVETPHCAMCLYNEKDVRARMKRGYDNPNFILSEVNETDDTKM
Cl transport mod = modulates chloride dependent transport by human KCC2 | KCC2 cells, thallium flux FluoZin-2 fluorescence | B-score of Tl+ flux slope (higher = more flux/activation; lower = inhibition) at 10 µM | AID 1456 | Q9H2X9 | actives 2.2% (n = 190,000);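 active = thallium flux slope and its plate-corrected score both differing from the plate sample mean at a set confidence after two filtering rounds, in either direction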;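 note: slope of fluorescence scaled to starting intensity during 10 to 20 s after thallium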
ROMK hit retest = retested hit modulating human ROMK potassium channel | shares compounds with ROMK primary | ROMK thallium flux, fluorescence ratio; stronger effect = lower value | normalized thallium flux (F/F0 slope) at 10 µM | actives 54% (n = 3,000);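 active = Flux at 10 µM at least 3 SD below or above vehicle control mean in one or both replicates; inconclusive = no clear call, values can overlap the other calls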
Numbers without * were called inactive; i = inactive; ? = inconclusive; nt = no result given; + = active, no number.

SMILES	Autophagy mod	DTT redox prof	Dynein cargo inh	ROMK primary	Cl transport mod	ROMK hit retest
CCOC(=O)Nc1sc(C)nc1-c1ccccc1	i	1	-1.2	nt	0.034	nt
O=S1(=O)CCC(N=Cc2cc(Br)ccc2O)C1 (stereo unspecified)	i	3	0.11	1.6	-0.49	0.1*
Cn1nc(-c2ccccc2F)c2cc(C(=O)Nc3ccc4c(c3)OCCO4)sc21	i	0	-0.48	nt	nt	nt
O=S(=O)(c1ccccc1)c1nc(-c2ccco2)oc1N1CCCCCC1	i	0	-0.29	-2.8*	-0.66	0.072
O=C(O)/C=C/C(=O)NC1CC1	i	0	-0.66	nt	-0.34	nt
c1ccc(Sc2cccc3ccccc23)c(CNC2=NCCN2)c1	i	0	0.41	-3.1*	-0.033	0.058*
O=C(c1cccc([N+](=O)[O-])c1)c1ccc2c(c1)C(=O)N(c1c[nH]c(=O)[nH]c1=O)C2=O	i	0	1.6	0.2	0.05	nt
Cc1nc(N)nc(N)c1/C=C/C(C)(C)c1ccc(Cl)cc1	i	0	1.5	-3.8*	-0.47	0.064*
COc1ccc(C2(C(=O)NCc3ccccc3Cl)CCOCC2)cc1OC	i	0	-0.87	0.77	0.38	nt
OCCC1CN(Cc2cccn2-c2ncccn2)CCN1C1CCCC1 (stereo unspecified)	i	-1	-0.81	-0.99	nt	nt
CC(=O)NCCc1nc2ccccc2n1CCOc1cccc(C)c1	nt	nt	-0.8	0.081	0.39	nt
CC(=O)N(C(C)=O)N1C(=O)/C(=C/c2ccc(Cl)cc2)SC1=S	i	-2	-0.53	-3.2*	-0.69	0.053*
CCc1cccc(CC)c1NC(=O)CN1C2CCCC1CC(NC(=O)Nc1cccc(OC)c1)C2 (stereo unspecified)	i	0	0.76	-4*	0.46	?
Cc1nc(-c2ccccc2)nc2[nH]c(-c3ccccc3)cc(=O)c12	i	0	-1.3	0.94	nt	nt
COc1ccc(C2=NOC(C(=O)O)C2)cc1 (stereo unspecified)	i	0	0.99	-0.075	-1.1	nt
CN(C)C(=S)c1ccccc1	nt	nt	1.2	nt	0.47	0.074
CCOC(=O)c1ccc(NC(=S)N(CCCN2CCCC(C)C2)Cc2ccco2)cc1 (stereo unspecified)	i	0	-0.2	-1.6	0.13	nt
O=C1OCCC1Sc1nnnn1-c1ccc(Cl)cc1 (stereo unspecified)	i	1	-0.7	-0.027	0.092	nt
O=C(COc1ccccc1)Nc1nccs1	i	0	0.24	3*	nt	0.077
Cn1ncc([N+](=O)[O-])c1C(=O)n1nnc2ccccc21	i	-1	-0.23	1.4	-0.89	nt
Cc1cnc(NC(=O)c2c(-c3ccccc3)noc2C)s1	nt	nt	-1.2	nt	0.0052	nt
C/C(CC(=O)NCc1ccco1)=N\NC(=O)COc1ccc(Cl)cc1Cl	i	0	0.3	3.6*	-1.2	0.092
CC(C)(C)NC(=O)COC(=O)c1snc(C(=O)NC2CCCCC2)c1N	i	-3	-0.84	-3.8*	-0.78	0.072
Cc1cccn2c(=O)c3cc(C#N)c(=NC(=O)c4ccncc4)n(CCCOC(C)C)c3nc12	i	0	-0.72	-4.3*	nt	0.049*
Cc1oc2cc(O)ccc2c(=O)c1-c1nncn1-c1ccccc1	i	-1	-0.84	-4.6*	-0.11	0.049*
SMILES	Autophagy mod	DTT redox prof	Dynein cargo inh	ROMK primary	Cl transport mod	ROMK hit retest
COc1ccccc1Oc1ccc(S(=O)(=O)NCc2ccccn2)cc1	i	3	-1.5	-2.7*	nt	0.073
COc1cccc(/C=C(\CC(=O)O)c2nc3ccccc3s2)c1	i	0	0.24	0.066	0.51	nt
NS(=O)(=O)c1ccc(Oc2ccc(S(N)(=O)=O)cc2)cc1	i	0	1.3	0.44	1.2	nt
c1ccc(-c2nnc(CSc3nnc(-c4ccncc4)n3Cc3ccco3)o2)cc1	i	2	-0.06	nt	-0.67	nt
CCCCCn1c2c(c(=N)c3ccccc31)CCC2	nt	nt	-0.83	-1.4	-0.53	nt
O=C(C1CC(c2ccc(F)cc2)=NO1)N1CCN(Cc2ccccc2)CC1 (stereo unspecified)	i	-1	1.7	nt	nt	nt
CCOC(=O)c1c(NC(=O)c2nn(C)cc2[N+](=O)[O-])sc(C)c1C	i	0	-1	-0.57	0.17	nt
COc1cccc(C(=O)C2CCCN(C(=O)c3cccc(C#CC(C)(C)O)c3)C2)c1 (stereo unspecified)	i	-1	1	1.7*	-0.033	0.079
COc1ccccc1Nc1nc(N)nc(CSC(=S)N2CC(C)CC(C)C2)n1 (stereo unspecified)	i	0	-0.7	-0.48	0.66	nt
CC(C)(C)C1=CC(=Nc2ccccc2N)C=C(C(C)(C)C)C1=O	i	0	-1.3	0.043	0.39	nt
COCCN(CCOC)C(=S)Nc1cc(S(=O)(=O)N(C)C)ccc1C	i	-1	-0.3	4.3*	-0.046	0.082
COc1ccc(NS(=O)(=O)c2cn(C)c(=O)n(C)c2=O)cc1	nt	nt	-0.33	-0.72	0.043	nt
COc1ccc(S(=O)(=O)N2CCOCC2)cc1NC(=O)c1cccc2c(=O)c(C)c(-c3ccccc3)oc12	i	0	0.24	nt	-2.8	nt
COc1ccc(C(CCNCc2ccc(F)cc2)c2ccc(F)cc2)cc1 (stereo unspecified)	i	2	-0.55	-3.1	1.9	nt
Cc1cc(C)nc(/N=C(\N)N(Cc2ccccc2)Cc2ccccc2)n1	i	0	-1.2	nt	-0.29	nt
CCn1cc(C(=O)N2CCc3ccccc32)c(=O)c2cc(S(=O)(=O)N(C)C3CCCCC3)ccc21	i	1	-1.1	-2.8*	-1.8	0.077
CCOc1cccc(C2C(C(=O)c3ccc(C)o3)=C(O)C(=O)N2c2nccs2)c1 (stereo unspecified)	i	1	-0.23	-5.4*	-2.2	0.038*
C=CCNC(=O)NC(=O)COC(=O)c1nc2nccc(C)n2n1	i	0	1.4	0.69	0.17	nt
CCCCC1=NN(C(=O)c2cccnc2)C(O)(C(F)(F)F)C1 (stereo unspecified)	nt	nt	0.38	nt	-0.089	nt
O=C(CSc1c2c(nc3cc(Cl)ccc13)CCCC2)NCCCN1CCOCC1	i	1	-2.8	-1.8*	0.57	0.081
COc1ccc(N2CCN(C(=O)c3ccc(N(C)S(=O)(=O)c4ccc(OC)cc4)cc3)CC2)cc1	i	0	0.49	-14*	0.055	?
Cn1c(SCC(=O)N2c3ccccc3Sc3ccccc32)nc2ccccc21	i	0	1.5	0.29	-0.61	nt
CCOC(=O)C1=NN(C(=O)Cc2ccccc2)C(O)(C(C)(C)C)C1 (stereo unspecified)	i	0	-0.74	-13*	0.37	0.077
